Measured values as given in the M2OR odorant receptor database.

How the values were obtained:
Or1m1 (Mus musculus) = target: T1, Or1m1 (Mus musculus) (UniProt Q8VFM9); details: stereoisomer not certain
T1 sequence (whole entry): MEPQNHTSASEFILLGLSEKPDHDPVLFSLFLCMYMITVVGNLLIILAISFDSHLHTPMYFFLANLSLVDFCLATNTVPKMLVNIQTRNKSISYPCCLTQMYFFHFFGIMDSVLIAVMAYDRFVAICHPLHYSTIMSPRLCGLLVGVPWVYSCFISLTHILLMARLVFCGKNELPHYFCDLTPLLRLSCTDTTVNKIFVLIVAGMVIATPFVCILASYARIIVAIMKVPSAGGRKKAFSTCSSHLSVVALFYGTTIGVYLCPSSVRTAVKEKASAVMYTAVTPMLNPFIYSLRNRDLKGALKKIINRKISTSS
How it was run: (§1)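 Assay methods differ from source to source, frequently being transient luciferase assays in mammalian cell lines. For each receptor–molecule pair, the label responsive (active) applies when the original authors judged the measured signal statistically different from baseline, and non-responsive (inactive) applies otherwise.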

Or5ar1 (Mus musculus) = target: T2, Or5ar1 (Mus musculus) (UniProt Q8VGS3); details: stereoisomer not certain
T2 sequence (whole entry): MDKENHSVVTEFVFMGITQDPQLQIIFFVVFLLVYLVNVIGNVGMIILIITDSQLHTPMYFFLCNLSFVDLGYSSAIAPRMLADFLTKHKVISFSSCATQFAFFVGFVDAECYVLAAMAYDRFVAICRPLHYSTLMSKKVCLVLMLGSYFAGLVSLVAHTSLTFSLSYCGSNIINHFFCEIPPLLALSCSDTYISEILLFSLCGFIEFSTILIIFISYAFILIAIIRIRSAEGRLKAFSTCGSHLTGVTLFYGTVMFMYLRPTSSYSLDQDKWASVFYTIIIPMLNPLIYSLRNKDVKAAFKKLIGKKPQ
How it was run: as §1

Structure (SMILES) | odorant receptor agonist call (Or1m1 (Mus musculus)) | odorant receptor agonist call (Or5ar1 (Mus musculus))
C1CCOC1 | inactive | inactive
C=CC(C)=CCC=C(C)CCC=C(C)C | inactive | inactive
CSSCc1ccco1 | inactive | inactive
CC(CC=O)CCCC(C)(C)O (centres undefined) | inactive | inactive
O=C(OCc1ccccc1)c1ccccc1O | inactive | inactive
c1ccc2ncccc2c1 | inactive | inactive
C=C(C)C1CC=C(C)CC1 (centres undefined) | inactive | inactive
CCOC(=O)CC(C)C | inactive | inactive
CC=C(C)C=O | inactive | inactive
CC(=O)C1(C)CC2=C(CCCC2(C)C)CC1C (centres undefined) | inactive | inactive
Cc1ccc(C(C)C)c(O)c1 | inactive | inactive
Cc1occc1SSc1ccoc1C | inactive | inactive
CCCC(C)C(=O)OCC (centres undefined) | inactive | inactive
CCCCCCC(C)O (centres undefined) | inactive | inactive
CC=CC(=O)C1=C(C)CCCC1(C)C | inactive | inactive
CCN(CC)CC | inactive | inactive
CCCCCCCOC(=O)C(C)C | inactive | inactive
CC(=O)OCCc1ccccc1 | inactive | inactive
CCCCCC(C)O (centres undefined) | inactive | inactive
COc1nccnc1C | inactive | inactive
CCCO | inactive | inactive
CCCCCCCCCCOC(C)=O | inactive | inactive
CC(C)CS | inactive | inactive
COC(OC)c1ccccc1 | inactive | inactive
C=C(C)C1CCC(C)C(O)C1 (centres undefined) | inactive | inactive
CNc1ccccc1C(=O)OC | inactive | inactive
CCCCCCC(C=O)=Cc1ccccc1 | inactive | inactive
